Measurements as given in ChEMBL document CHEMBL4152188, “Design, synthesis and biological evaluation of C(4) substituted monobactams as antibacterial agents against multidrug-resistant Gram-negative bacteria” (Eur J Med Chem, 2018).
In brackets after ≈: the same amount, converted by molar mass.

Key:
Format in all cases: functional
[1] = test system: Escherichia coli; experiment: Antibacterial activity against extended-spectrum beta-lactamase producing Escherichia coli isolate 212648 after 18 hrs by CLSI broth microdilution method; settings: isolate 212648, 18 h
[2] = test system: Escherichia coli; experiment: Selectivity index, ratio of MIC for against extended-spectrum beta-lactamase producing Escherichia coli isolate 208687 to MIC for extended-spectrum beta-lactamase producing Escherichia coli isolate 208687 in presence of BPL
[3] = test system: Escherichia coli; experiment: Antibacterial activity against Escherichia coli isolate 210737 after 18 hrs by CLSI broth microdilution method; settings: isolate 210737, 18 h
[4] = test system: Escherichia coli; experiment: Antibacterial activity against extended-spectrum beta-lactamase producing Escherichia coli isolate 208687 after 18 hrs by CLSI broth microdilution method; settings: isolate 208687, 18 h
[5] = test system: Escherichia coli; experiment: Antibacterial activity against extended-spectrum beta-lactamase producing Escherichia coli isolate 208687 after 18 hrs in presence of BPL by CLSI broth microdilution method; settings: isolate 208687, 18 h
Method in brief: (§1)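 CLSI broth microdilution against clinical isolates (ESBL E. coli, KPC-2 MDR K. pneumoniae, IMP-4 MDR P. aeruginosa; five per species). Iron limitation: Mueller-Hinton broth supplemented with 16 mg/liter 2,2'-bipyridyl to complex iron and induce iron uptake systems. Read-out: MIC.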

[6] = test system: Escherichia coli; experiment: Antibacterial activity against Escherichia coli isolate 210737 after 18 hrs in presence of BPL by CLSI broth microdilution method; settings: isolate 210737, 18 h; method in brief: as §1
[7] = test system: Escherichia coli; experiment: Selectivity index, ratio of MIC for against Escherichia coli isolate 210737 to MIC for Escherichia coli isolate 210737 in presence of BPL
[8] = test system: Escherichia coli; experiment: Antibacterial activity against extended-spectrum beta-lactamase producing Escherichia coli isolate 212648 after 18 hrs in presence of BPL by CLSI broth microdilution method; settings: isolate 212648, 18 h; method in brief: as §1
[9] = test system: Escherichia coli; experiment: Selectivity index, ratio of MIC for against extended-spectrum beta-lactamase producing Escherichia coli isolate 212648 to MIC for extended-spectrum beta-lactamase producing Escherichia coli isolate 212648 in presence of BPL
[10] = test system: Escherichia coli; experiment: Antibacterial activity against extended-spectrum beta-lactamase producing Escherichia coli isolate 209285 after 18 hrs by CLSI broth microdilution method; settings: isolate 209285, 18 h
[11] = test system: Escherichia coli; experiment: Antibacterial activity against extended-spectrum beta-lactamase producing Escherichia coli isolate 209285 after 18 hrs in presence of BPL by CLSI broth microdilution method; settings: isolate 209285, 18 h; method in brief: as §1
[12] = test system: Escherichia coli; experiment: Selectivity index, ratio of MIC for against extended-spectrum beta-lactamase producing Escherichia coli isolate 209285 to MIC for extended-spectrum beta-lactamase producing Escherichia coli isolate 209285 in presence of BPL
[13] = test system: Escherichia coli; experiment: Antibacterial activity against extended-spectrum beta-lactamase producing Escherichia coli isolate 106342 after 18 hrs by CLSI broth microdilution method; settings: isolate 106342, 18 h
[14] = test system: Escherichia coli; experiment: Antibacterial activity against extended-spectrum beta-lactamase producing Escherichia coli isolate 106342 after 18 hrs in presence of BPL by CLSI broth microdilution method; settings: isolate 106342, 18 h; method in brief: as §1
[15] = test system: Escherichia coli; experiment: Selectivity index, ratio of MIC for against extended-spectrum beta-lactamase producing Escherichia coli isolate 106342 to MIC for extended-spectrum beta-lactamase producing Escherichia coli isolate 106342 in presence of BPL
[16] = test system: Klebsiella pneumoniae; experiment: Antibacterial activity against KPC-2 producing Klebsiella pneumoniae isolate 212423 after 18 hrs by CLSI broth microdilution method; settings: isolate 212423, 18 h
[17] = test system: Klebsiella pneumoniae; experiment: Antibacterial activity against KPC-2 producing Klebsiella pneumoniae isolate 212423 after 18 hrs in presence of BPL by CLSI broth microdilution method; settings: isolate 212423, 18 h; method in brief: as §1
[18] = test system: Klebsiella pneumoniae; experiment: Selectivity index, ratio of MIC for against KPC-2 producing Klebsiella pneumoniae isolate 212423 to MIC for against KPC-2 producing Klebsiella pneumoniae isolate 212423 in presence of BPL
[19] = test system: Klebsiella pneumoniae; experiment: Antibacterial activity against KPC-2 producing Klebsiella pneumoniae isolate 209632 after 18 hrs by CLSI broth microdilution method; settings: isolate 209632, 18 h
[20] = test system: Klebsiella pneumoniae; experiment: Antibacterial activity against KPC-2 producing Klebsiella pneumoniae isolate 209632 after 18 hrs in presence of BPL by CLSI broth microdilution method; settings: isolate 209632, 18 h; method in brief: as §1
[21] = test system: Klebsiella pneumoniae; experiment: Selectivity index, ratio of MIC for against KPC-2 producing Klebsiella pneumoniae isolate 209632 to MIC for against KPC-2 producing Klebsiella pneumoniae isolate 209632 in presence of BPL
[22] = test system: Klebsiella pneumoniae; experiment: Antibacterial activity against KPC-2 producing Klebsiella pneumoniae isolate 209735 after 18 hrs by CLSI broth microdilution method; settings: isolate 209735, 18 h
[23] = test system: Klebsiella pneumoniae; experiment: Antibacterial activity against KPC-2 producing Klebsiella pneumoniae isolate 209735 after 18 hrs in presence of BPL by CLSI broth microdilution method; settings: isolate 209735, 18 h; method in brief: as §1
[24] = test system: Klebsiella pneumoniae; experiment: Selectivity index, ratio of MIC for against KPC-2 producing Klebsiella pneumoniae isolate 209735 to MIC for against KPC-2 producing Klebsiella pneumoniae isolate 209735 in presence of BPL
[25] = test system: Klebsiella pneumoniae; experiment: Antibacterial activity against KPC-2 producing Klebsiella pneumoniae isolate 212232 after 18 hrs by CLSI broth microdilution method; settings: isolate 212232, 18 h
[26] = test system: Klebsiella pneumoniae; experiment: Antibacterial activity against KPC-2 producing Klebsiella pneumoniae isolate 212232 after 18 hrs in presence of BPL by CLSI broth microdilution method; settings: isolate 212232, 18 h; method in brief: as §1
[27] = test system: Klebsiella pneumoniae; experiment: Selectivity index, ratio of MIC for against KPC-2 producing Klebsiella pneumoniae isolate 212232 to MIC for against KPC-2 producing Klebsiella pneumoniae isolate 212232 in presence of BPL
[28] = test system: Klebsiella pneumoniae; experiment: Antibacterial activity against KPC-2 producing Klebsiella pneumoniae isolate 212229 after 18 hrs by CLSI broth microdilution method; settings: isolate 212229, 18 h
[29] = test system: Klebsiella pneumoniae; experiment: Antibacterial activity against KPC-2 producing Klebsiella pneumoniae isolate 212229 after 18 hrs in presence of BPL by CLSI broth microdilution method; settings: isolate 212229, 18 h; method in brief: as §1
[30] = test system: Klebsiella pneumoniae; experiment: Selectivity index, ratio of MIC for against KPC-2 producing Klebsiella pneumoniae isolate 212229 to MIC for against KPC-2 producing Klebsiella pneumoniae isolate 212229 in presence of BPL
[31] = test system: Pseudomonas aeruginosa; experiment: Antibacterial activity against IMP-4 producing Pseudomonas aeruginosa isolate 212886 after 18 hrs by CLSI broth microdilution method; settings: isolate 212886, 18 h
[32] = test system: Pseudomonas aeruginosa; experiment: Antibacterial activity against IMP-4 producing Pseudomonas aeruginosa isolate 212886 after 18 hrs in presence of BPL by CLSI broth microdilution method; settings: isolate 212886, 18 h; method in brief: as §1
[33] = test system: Pseudomonas aeruginosa; experiment: Antibacterial activity against IMP-4 producing Pseudomonas aeruginosa isolate 209471 after 18 hrs by CLSI broth microdilution method; settings: isolate 209471, 18 h
[34] = test system: Pseudomonas aeruginosa; experiment: Antibacterial activity against IMP-4 producing Pseudomonas aeruginosa isolate 209471 after 18 hrs in presence of BPL by CLSI broth microdilution method; settings: isolate 209471, 18 h; method in brief: as §1
[35] = test system: Pseudomonas aeruginosa; experiment: Selectivity index, ratio of MIC for against IMP-4 producing Pseudomonas aeruginosa isolate 209471 to MIC for against IMP-4 producing Pseudomonas aeruginosa isolate 209471 in presence of BPL
[36] = test system: Pseudomonas aeruginosa; experiment: Antibacterial activity against IMP-4 producing Pseudomonas aeruginosa isolate 208247 after 18 hrs by CLSI broth microdilution method; settings: isolate 208247, 18 h
[37] = test system: Pseudomonas aeruginosa; experiment: Antibacterial activity against IMP-4 producing Pseudomonas aeruginosa isolate 208247 after 18 hrs in presence of BPL by CLSI broth microdilution method; settings: isolate 208247, 18 h; method in brief: as §1
[38] = test system: Pseudomonas aeruginosa; experiment: Selectivity index, ratio of MIC for against IMP-4 producing Pseudomonas aeruginosa isolate 208247 to MIC for against IMP-4 producing Pseudomonas aeruginosa isolate 208247 in presence of BPL
[39] = test system: Pseudomonas aeruginosa; experiment: Antibacterial activity against IMP-4 producing Pseudomonas aeruginosa isolate 209321 after 18 hrs by CLSI broth microdilution method; settings: isolate 209321, 18 h
[40] = test system: Pseudomonas aeruginosa; experiment: Antibacterial activity against IMP-4 producing Pseudomonas aeruginosa isolate 209321 after 18 hrs in presence of BPL by CLSI broth microdilution method; settings: isolate 209321, 18 h; method in brief: as §1
[41] = test system: Pseudomonas aeruginosa; experiment: Antibacterial activity against IMP-4 producing Pseudomonas aeruginosa isolate 207272 after 18 hrs by CLSI broth microdilution method; settings: isolate 207272, 18 h
[42] = test system: Pseudomonas aeruginosa; experiment: Antibacterial activity against IMP-4 producing Pseudomonas aeruginosa isolate 207272 after 18 hrs in presence of BPL by CLSI broth microdilution method; settings: isolate 207272, 18 h; method in brief: as §1
[43] = test system: Pseudomonas aeruginosa; experiment: Selectivity index, ratio of MIC for against IMP-4 producing Pseudomonas aeruginosa isolate 207272 to MIC for against IMP-4 producing Pseudomonas aeruginosa isolate 207272 in presence of BPL

In the case of `CC(C)C(O/N=C(\C(=O)N[C@@H]1C(=O)N(S(=O)(=O)O)[C@@H]1CSc1nc2ccccc2o1)c1csc(N)n1)c1cc(=O)c(O)cn1O` (stereo partly drawn), the MIC [1] is reported as 2 µg/mL (≈ 2.94 µM), the “Selectivity Index” value [2] is reported as 4 and the MIC [3] is reported as 1 µg/mL (≈ 1.47 µM). It also gave an MIC [4] of 4 µg/mL (≈ 5.88 µM), an MIC [5] of 1 µg/mL and an MIC [6] of 0.5 µg/mL. The “Selectivity Index” value [7] was 2, the MIC [8] was 1 µg/mL and the “Selectivity Index” value [9] was 2. The MIC [10] was 4 µg/mL (≈ 5.88 µM), the MIC [11] was 2 µg/mL and the “Selectivity Index” value [12] was 2. For the same compound, the MIC [13] was 2 µg/mL (≈ 2.94 µM), the MIC [14] was 1 µg/mL and the “Selectivity Index” value [15] was 2. The MIC [16] was 4 µg/mL (≈ 5.88 µM), the MIC [17] was 2 µg/mL and the “Selectivity Index” value [18] was 2. The MIC [19] was 2 µg/mL (≈ 2.94 µM), the MIC [20] was 2 µg/mL and the “Selectivity Index” value [21] was 1. The MIC [22] was 4 µg/mL (≈ 5.88 µM), the MIC [23] was 2 µg/mL and the “Selectivity Index” value [24] was 2. The MIC [25] was 4 µg/mL (≈ 5.88 µM), the MIC [26] was 0.5 µg/mL and the “Selectivity Index” value [27] was 8. The MIC [28] was 2 µg/mL (≈ 2.94 µM), the MIC [29] was 1 µg/mL and the “Selectivity Index” value [30] was 2. It also gave an MIC [31] of over 64 µg/mL, an MIC [32] of over 64 µg/mL and an MIC [33] of 64 µg/mL (≈ 94.2 µM). For the same compound, the MIC [34] was 64 µg/mL, the “Selectivity Index” value [35] was 1 and the MIC [36] was 64 µg/mL (≈ 94.2 µM). The MIC [37] was 64 µg/mL, the “Selectivity Index” value [38] was 1 and the MIC [39] was over 64 µg/mL. It also gave an MIC [40] of over 64 µg/mL, an MIC [41] of 64 µg/mL (≈ 94.2 µM) and an MIC [42] of 64 µg/mL. For the same compound, the “Selectivity Index” value [43] was 1.
